Experimental data of several laboratories.
Target: Serine/threonine-protein kinase LATS2 (LATS2, Homo sapiens, UniProt Q9NRM7)
Residues used in one study (Q9NRM7 1-1088): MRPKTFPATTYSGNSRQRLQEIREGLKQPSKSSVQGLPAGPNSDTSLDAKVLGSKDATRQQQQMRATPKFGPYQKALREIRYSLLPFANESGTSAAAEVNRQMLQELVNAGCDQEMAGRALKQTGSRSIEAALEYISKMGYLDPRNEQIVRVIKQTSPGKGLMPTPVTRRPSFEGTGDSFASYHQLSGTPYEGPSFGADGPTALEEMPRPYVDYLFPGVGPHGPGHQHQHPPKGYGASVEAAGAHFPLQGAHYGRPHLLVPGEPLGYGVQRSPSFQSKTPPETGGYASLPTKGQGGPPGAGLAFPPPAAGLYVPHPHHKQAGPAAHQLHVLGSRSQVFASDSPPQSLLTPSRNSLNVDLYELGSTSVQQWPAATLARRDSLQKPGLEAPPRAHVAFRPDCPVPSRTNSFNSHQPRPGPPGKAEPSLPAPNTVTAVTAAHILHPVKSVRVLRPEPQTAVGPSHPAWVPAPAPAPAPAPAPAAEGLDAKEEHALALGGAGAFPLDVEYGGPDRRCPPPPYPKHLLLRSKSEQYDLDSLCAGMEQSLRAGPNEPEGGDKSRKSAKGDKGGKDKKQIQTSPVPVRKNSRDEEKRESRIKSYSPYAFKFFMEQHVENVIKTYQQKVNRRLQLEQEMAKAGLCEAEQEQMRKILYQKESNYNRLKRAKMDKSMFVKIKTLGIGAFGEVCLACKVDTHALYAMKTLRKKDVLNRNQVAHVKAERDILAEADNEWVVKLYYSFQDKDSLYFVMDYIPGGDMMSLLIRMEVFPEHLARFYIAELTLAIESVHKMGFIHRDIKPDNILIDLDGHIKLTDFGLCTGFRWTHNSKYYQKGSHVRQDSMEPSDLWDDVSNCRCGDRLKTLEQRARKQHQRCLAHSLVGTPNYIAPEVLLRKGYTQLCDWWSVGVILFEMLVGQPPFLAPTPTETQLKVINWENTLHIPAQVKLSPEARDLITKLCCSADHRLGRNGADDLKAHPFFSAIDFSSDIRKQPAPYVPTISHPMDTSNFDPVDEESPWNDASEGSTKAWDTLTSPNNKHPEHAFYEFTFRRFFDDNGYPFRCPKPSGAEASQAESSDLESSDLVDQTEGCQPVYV

c1cncc(-c2cccc(Nc3nccc(NC4CCCCC4)n3)c2)c1  remaining binding (binding, competition with immobilised ligand; 10 µM): 12%
Cc1cnc(Nc2ccc(C(=O)N3CCC(N4CCCC4)CC3)cc2)nc1-c1cc2ccccc2s1  remaining binding (binding, competition with immobilised ligand; 1 µM): 44%
F[C@@H]1CCN(c2nccc(-c3cnn4ncccc34)n2)C1  remaining binding (binding; 1 µM): 100%
COc1cnc(Nc2cccc(S(N)(=O)=O)c2)nc1N1CCN(c2ccccc2)C(=O)C1  remaining binding (binding, competition with immobilised ligand; 1 µM): 100%
Cc1nc(C2CCN(C(=O)c3ccc(OC(F)(F)F)cc3N)CC2)c2ncc(N3CCN(C)CC3)cc2n1  remaining binding (cell-free assay, competition with immobilised ligand; 1 µM): 100%
CN(CCCC(F)(F)F)c1nccc(-c2cnn3ncccc23)n1  remaining binding (binding; 1 µM): 100%
C[C@@]1(Cc2ccc(C#N)cc2)C(=O)N(c2cc(Cl)cc(Cl)c2)c2ncc(C(=O)NC3(c4nc(C5CCC5)no4)CC3)n21  remaining binding (cell-free assay, competition with immobilised ligand; 1 µM): 92%
CCN1CCN(Cc2ccc(C(=O)Nc3ccc(C)c(Oc4ccc5c(c4)CC(=O)N5)c3)cc2C(F)(F)F)CC1  remaining binding (binding, competition with immobilised ligand; 1 µM): 100%
O=C(Nc1c[nH]nc1C(=O)NC1CCNCC1)c1cc(F)cc(F)c1  remaining binding (binding, competition with immobilised ligand; 1 µM): 94%
N[C@H]1CCN(c2nccc(-c3cnn4ncccc34)n2)C1  remaining binding (binding; 1 µM): 74%
CS(=O)(=O)NCC[C@H](NC(=O)c1cncc2c1cnn2-c1ccc(F)cc1)c1ccnc(S(C)(=O)=O)c1  remaining binding (cell-free assay, competition with immobilised ligand; 1 µM): 97%
CN(C)c1nccc(-c2cnn3ncccc23)n1  remaining binding (binding; 1 µM): 64%
CCCNc1nc(C#Cc2ccc(Cl)s2)nc2c1ncn2[C@H]1[C@H](O)[C@H](O)[C@]2(C(=O)NC)C[C@H]12  remaining binding (binding, competition with immobilised ligand; 10 µM): 26%
CCCCN(CCCC)C(=O)CN1C[C@@H](c2cc(OC)c3c(c2)OCO3)[C@H](C(=O)O)[C@H]1CC(C)(C)CCC  remaining binding (cell-free assay, competition with immobilised ligand; 1 µM): 100%
FC(F)(F)Oc1cccc(-c2cnc3ccc(-c4ccncc4)nn23)c1  remaining binding (cell-free assay, competition with immobilised ligand; 5 µM): 38%
C[C@@H]1CCN(c2nccc(-c3cnn4ncccc34)n2)C1  remaining binding (binding; 1 µM): 93%
C[C@H](c1ccc(F)cc1)N(Cc1cccc(C(=O)O)c1)C(=O)c1cnc2ccccc2c1  remaining binding (cell-free assay, competition with immobilised ligand; 1 µM): 64%
COc1ccnn2ncc(-c3ccnc(N(C)C)n3)c12  remaining binding (binding; 1 µM): 100%
FC(F)(F)c1ccc2c(c1)nc(-c1cccnc1)n2C1CC1  remaining binding (cell-free assay, competition with immobilised ligand; 1 µM): 100%
O=C(c1ccc(Nc2nccc(-c3cc4ccccc4s3)n2)cc1)N1CCC(N2CCCC2)CC1  remaining binding (binding, competition with immobilised ligand; 1 µM): 72%
